Assay results from ChEMBL document CHEMBL4190318 (Eur J Med Chem, 2017).
Active and inactive are the calls of the source. The rule behind the calls is not given here.

T1: Acid ceramidase (Rattus norvegicus) (UniProt Q6P7S1)
T1 sequence (whole entry): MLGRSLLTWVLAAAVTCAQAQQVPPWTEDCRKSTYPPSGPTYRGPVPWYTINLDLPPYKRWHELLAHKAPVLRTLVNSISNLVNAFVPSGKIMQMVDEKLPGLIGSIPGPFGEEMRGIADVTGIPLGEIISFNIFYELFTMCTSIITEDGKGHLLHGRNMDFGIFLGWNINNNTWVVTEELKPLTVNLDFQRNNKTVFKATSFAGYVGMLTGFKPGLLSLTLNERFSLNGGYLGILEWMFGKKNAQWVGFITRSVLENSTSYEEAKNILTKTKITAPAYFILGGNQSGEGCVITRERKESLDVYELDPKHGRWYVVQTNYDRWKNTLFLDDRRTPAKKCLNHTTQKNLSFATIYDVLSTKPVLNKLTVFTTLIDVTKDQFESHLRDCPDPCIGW

T2: N-acylethanolamine-hydrolyzing acid amidase (Rattus norvegicus, UniProt Q5KTC7)
T2 sequence (Q5KTC7 whole entry): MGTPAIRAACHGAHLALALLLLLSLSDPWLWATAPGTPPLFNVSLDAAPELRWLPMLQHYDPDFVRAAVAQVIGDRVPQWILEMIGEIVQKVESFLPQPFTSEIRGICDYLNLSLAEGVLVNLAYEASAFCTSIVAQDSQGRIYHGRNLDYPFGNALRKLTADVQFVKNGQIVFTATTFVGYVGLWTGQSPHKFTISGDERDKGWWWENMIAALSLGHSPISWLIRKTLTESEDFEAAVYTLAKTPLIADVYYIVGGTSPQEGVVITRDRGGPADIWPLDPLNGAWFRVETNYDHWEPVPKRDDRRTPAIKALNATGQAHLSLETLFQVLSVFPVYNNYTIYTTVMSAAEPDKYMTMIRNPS

T3: N-acylethanolamine-hydrolyzing acid amidase (Rattus norvegicus) (UniProt Q5KTC7)
T3 sequence (whole entry): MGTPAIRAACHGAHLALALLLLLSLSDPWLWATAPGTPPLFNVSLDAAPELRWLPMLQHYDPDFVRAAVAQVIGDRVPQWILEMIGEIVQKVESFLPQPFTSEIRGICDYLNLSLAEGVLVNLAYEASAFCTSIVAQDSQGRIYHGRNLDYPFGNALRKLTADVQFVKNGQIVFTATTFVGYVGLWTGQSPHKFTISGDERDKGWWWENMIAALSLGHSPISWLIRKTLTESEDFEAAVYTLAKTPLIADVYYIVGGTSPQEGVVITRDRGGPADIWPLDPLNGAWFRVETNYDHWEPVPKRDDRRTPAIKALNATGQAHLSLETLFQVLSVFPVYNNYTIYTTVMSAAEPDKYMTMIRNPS


Columns and labels:
[1] = molecular target: T1, Acid ceramidase (Rattus norvegicus); assay: Inhibition of rat acid ceramidase expressed in HEK293 cells assessed as remaining activity at 20 uM using N-lauroylceramide as substrate after 30 mins by LC-MS analysis (reference value: 100 +/- 21.4 %); type: cell-based
[2] = molecular target: N-acylethanolamine acid amidase (Rattus norvegicus); assay: Inhibition of rat N-acylethanolamine acid amidase expressed in HEK293 cells using heptadecenoylethanolamide as substrate after 30 mins by LC-MS analysis
[3] = molecular target: T2, N-acylethanolamine-hydrolyzing acid amidase; assay: Inhibition of rat NAAA expressed in HEK293 cells using heptadecenoylethanolamide as substrate after 30 mins by HPLC-MS/MS analysis
How it was run: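 Rat NAAA activity measured against heptadecenoylethanolamide (C17:1 FAE) substrate, with hydrolysis products quantified by LC-MS. IC50 derived by nonlinear regression of concentration-response curves. Runs done in triplicate (n = 3); mean ± SD of three independent experiments.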

[4] = molecular target: T3, N-acylethanolamine-hydrolyzing acid amidase (Rattus norvegicus); assay: Inhibition of rat NAAA expressed in HEK293 cells at 50 to 250 nM using heptadecenoylethanolamide as substrate after 30 mins in presence of non-covalent competitive NAAA inhibitor E8 by Yonetani-Theorell plot analysis; type: cell-based
[5] = molecular target: T3, N-acylethanolamine-hydrolyzing acid amidase (Rattus norvegicus); assay: Reversible inhibition of rat NAAA expressed in HEK293 cells at 10 fold IC50 preincubated for 10 mins followed by 100 fold dilution using heptadecenoylethanolamide as substrate by HPLC-MS/MS analysis; type: cell-based
[6] = molecular target: T3, N-acylethanolamine-hydrolyzing acid amidase (Rattus norvegicus); assay: Inhibition of rat NAAA expressed in HEK293 cells at 50 to 250 nM using heptadecenoylethanolamide as substrate after 30 mins in presence of covalent beta-lactone NAAA inhibitor ARN077 by Yonetani-Theorell plot analysis
[7] = compound: O=C(CCCCCc1cccc(Cl)c1)N1CCOC1=O; assay: (§1) Inhibition of rat NAAA expressed in HEK293 cells assessed as enzyme Vmax per mg protein in presence of varying concentration of heptadecenoylethanolamide substrate after 30 mins by Michaelis-Menten plot analysis (reference value: 9383 +/- 937 nmol/min); type: cell-based
[8] = compound: O=C(CCCCCc1ccc(Cl)cc1)N1CCOC1=O; assay: as §1; type: cell-based
[9] = compound: O=C(CCCCCc1cccc(Cl)c1)N1CCOC1=O; assay: (§2) Inhibition of rat NAAA expressed in HEK293 cells assessed as Km for substrate in presence of varying concentration of heptadecenoylethanolamide substrate after 30 mins by Michaelis-Menten plot analysis (reference value: 1395 +/- 260 microM); type: cell-based
[10] = compound: O=C(CCCCCc1ccc(Cl)cc1)N1CCOC1=O; assay: as §2; type: cell-based

IC50 [3]	Molecule	also measured
> 20 µM	NC(=O)c1cccc(CCCCCC(=O)N2CCOC2=O)c1	–
> 20 µM	NC(=O)c1ccc(CCCCCC(=O)N2CCOC2=O)cc1	–
0.33 µM	O=C1OCCN1C(=O)c1ccc(OC2CCOCC2)cc1	–
> 20 µM	O=C(CCCCCc1cccc(CO)c1)N1CCOC1=O	–
> 20 µM	Cc1ccc(CCCCCC(=O)N2CCOC2=O)cc1C	–
0.026 µM	O=C(CCCCCc1ccc(F)c(Cl)c1)N1CCOC1=O	–
4.6 µM	O=C(CCCCCc1ccc(Cl)cc1)N1CCOC1=O	–
> 20 µM	O=C(CCCCCc1ccc(O)c(Cl)c1)N1CCOC1=O	–
> 20 µM	O=C(CCCCCc1ccccc1Cl)N1CCOC1=O	–
0.19 µM	O=C(CCCCCc1ccc(CO)cc1)N1CCOC1=O	–
12.8 µM	CSc1cccc(CCCCCC(=O)N2CCOC2=O)c1	–
0.48 µM	CCC(CC)Oc1ccc(C(=O)N2CCOC2=O)cc1	–
0.12 µM	O=C1OCCN1C(=O)c1ccc(OC2CCCC2)cc1	–
0.43 µM	O=C(CCCCCc1cccc(Br)c1)N1CCOC1=O	–
8.64 µM	O=C(CCCCCc1cccc(O)c1)N1CCOC1=O	–
0.058 µM	O=C(CCCCCc1cccc(C(F)(F)F)c1)N1CCOC1=O	–
> 20 µM	COc1ccc(CCCCCC(=O)N2CCOC2=O)cc1	–
> 20 µM	Cc1ccccc1CCCCCC(=O)N1CCOC1=O	–
> 20 µM	Nc1cccc(CCCCCC(=O)N2CCOC2=O)c1	–
0.16 µM	O=C(CCCCCc1ccc(O)c(F)c1)N1CCOC1=O	–

More lines, now with the values behind:

Molecule	IC50 [3]	also measured
O=C(CCCCCc1ccccc1)N1CCOC1=O	–	Activity [1]: 90.6%; IC50 [2]: 0.27 µM
O=C1OCCN1C(=O)c1ccc(Oc2cccc(Cl)c2)cc1	7.74 µM	–
O=C1OCCN1C(=O)c1ccc(OC2CCCCC2)cc1	0.092 µM	Activity [1]: 81.7%; IC50 [2]: 0.092 µM
Nc1ccc(CCCCCC(=O)N2CCOC2=O)cc1	15.7 µM	–
O=C(O)c1ccc(CCCCCC(=O)N2CCOC2=O)cc1	> 20 µM	–
Cc1cccc(Oc2ccc(C(=O)N3CCOC3=O)cc2)c1	5.21 µM	–
CCCCOc1ccc(C(=O)N2CCOC2=O)cc1	1.34 µM	–
O=C(CCCCCc1ccc(Br)cc1)N1CCOC1=O	8.51 µM	–
O=C(CCCCCc1ccc(C(F)(F)F)cc1)N1CCOC1=O	1.04 µM	–
Cc1ccc(Oc2ccc(C(=O)N3CCOC3=O)cc2)cc1	6.4 µM	–
O=C1OCCN1C(=O)c1ccc(OC2CCC(O)CC2)cc1 (stereo unspecified)	0.21 µM	–
O=C(CCCCCc1ccc(O)cc1)N1CCOC1=O	–	Activity [1]: 95.1%
O=C(CCCCCc1cccc(Cl)c1)N1CCOC1=O	–	Activity [1]: 85.3%; inhibition [4]: Active; inhibition [5]: Active; inhibition [6]: Active
O=C(O)c1cccc(CCCCCC(=O)N2CCOC2=O)c1	> 20 µM	–
O=C1OCCN1C(=O)c1ccc(Oc2ccc(O)cc2)cc1	> 20 µM	–
O=C(CCCCCc1ccc(I)cc1)N1CCOC1=O	> 20 µM	–
COc1cccc(CCCCCC(=O)N2CCOC2=O)c1	16.3 µM	–
CCCCCCOc1ccc(C(=O)N2CCOC2=O)cc1	0.64 µM	–
O=C(CCCCCc1cccc(I)c1)N1CCOC1=O	3.12 µM	–
O=C(CCCCCc1ccccc1O)N1CCOC1=O	> 20 µM	–
CSc1ccc(CCCCCC(=O)N2CCOC2=O)cc1	> 20 µM	–
N-acylethanolamine-hydrolyzing acid amidase (Rattus norvegicus), Q5KTC7 (protein) MGTPAIRAACHGAHLALALLLLLSLSDPWLWATAPGTPPLFNVSLDAAPELRWLPMLQHYDPDFVRAAVAQVIGDRVPQWILEMIGEIVQKVESFLPQPFTSEIRGICDYLNLSLAEGVLVNLAYEASAFCTSIVAQDSQGRIYHGRNLDYPFGNALRKLTADVQFVKNGQIVFTATTFVGYVGLWTGQSPHKFTISGDERDKGWWWENMIAALSLGHSPISWLIRKTLTESEDFEAAVYTLAKTPLIADVYYIVGGTSPQEGVVITRDRGGPADIWPLDPLNGAWFRVETNYDHWEPVPKRDDRRTPAIKALNATGQAHLSLETLFQVLSVFPVYNNYTIYTTVMSAAEPDKYMTMIRNPS	–	Vmax [7]: 2790 nmol/min/mg; Vmax [8]: 9900 nmol/min/mg; Km [9]: 1280 µM; Km [10]: 1670 µM
